The values below come from PubChem BioAssay.

The source made the active and inactive calls.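 The calls were made as follows, unless noted: active = inhibition above 20% together with a positive visual image hit; inconclusive = visual image hit but inhibition not above 20%; inactive = no visual image hit.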

Assay [1] is described as follows: inhibitors of TNFa-induced NFkB p65 translocation, primary screen, imaging, HUVEC, MLSMR starter and 10KST1 sets (AID 438).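 Also: compound added about 3h40 before a 20 min TNFalpha stimulation.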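 As to inhibition: signal is the nuclear over cytoplasmic p65 intensity ratio per well.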 The conditions noted are these: HUVEC TNFa-induced p65 nuclear translocation; cell count: measured here: nuclei count (cytotoxicity indicator), at 2.08 µM; inhibition: at 2 µM, stronger effect = higher value, 0% TNFa-plus-vehicle, 100% no-TNFa wells.
Assay [2] is described as follows: inhibitors of E-selectin induction by TNFa, primary screen, imaging, HUVEC, immunofluorescence, MLSMR starter and 10KST1 sets (AID 487;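 active = visually confirmed hit in the image check and inhibition above 20%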;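 as to inhibition: signal is fraction of cell area covered by stained E-selectin grains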;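 as to nuclei count: 100% = median nuclei count of all wells on the same plate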). The conditions noted are these: HUVEC TNFalpha-induced E-selectin immunofluorescence imaging, at 2 µM; inhibition: stronger effect = higher value; nuclei count: measured here: cell number, toxicity.
Assay [3] is described as follows: DUSP6 inhibitors restoring Erk phosphorylation by chemical complementation, primary imaging in DUSP6-transfected HeLa (AID 609;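 active = compounds giving at least 50% inhibition in the cell-based MKP-3 phosphatase rescue imaging test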;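 as to inhibition: phospho-Erk level distribution per well compared with pooled transfected vehicle control wells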). The conditions noted are these: HeLa MKP-3 transfected, phospho-Erk imaging KS statistic, at 10 µM, cells stimulated with TPA for 15 min.
The target of assay [4] is Dual specificity protein phosphatase 6 (Homo sapiens) (UniProt Q16828). The assay is described as above. The settings on record: HeLa MKP-3 transfected, phospho-Erk imaging KS statistic; at 10 µM; stronger effect = higher value; cells stimulated with TPA for 15 min.
Assay [5] addresses Voltage-gated potassium channel subunit beta-2 (Rattus norvegicus) (UniProt P62483). Briefly: KvBeta enzyme negative modulators, primary screen, biochemical, NADPH fluorescence (AID 622;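 active = fluorescence slope higher than the sample average by over 3 SD, cut at about -0.22 in these data, passing the limit was not always enough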;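 also: slope of raw intensity against log time taken from 70 to 1610 s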). The settings on record: recombinant KvBeta, 4-cyanobenzaldehyde reduction, at 10 µM, stronger effect = higher value.
The target is the same in assay [6]. As to the kind of experiment: KvBeta positive modulators, primary screen, biochemical, NADPH fluorescence (AID 623;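 active = NADPH fluorescence slope more negative than the mean of all samples by about 3 SD, 99.7% confidence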;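 also: fluorescence intensity change per second fitted from 20 to 320 s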). The conditions noted are these: Recombinant KvBeta, NADPH fluorescence decrease slope, 10 min; at 10 µM; stronger effect = lower value.
In assay [7] the target is Alpha-2C adrenergic receptor (Homo sapiens) (UniProt P18825). As to the kind of experiment: modulators of alpha2C/GIRK thallium flux, primary screen, cell-based, HEK293 alpha2C/GIRK1/2 (AID 624;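 active = fluorescence slope after compound addition differing from the mean of all screened samples at 99.7% confidence, in either direction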;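 also: slope of fluorescence ratio to pre-addition baseline per second over 15 to 24 s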). The conditions noted are these: thallium flux BTC fluorescence, at 10 µM, actives lie on both sides.
Assay [8] is described as follows: inhibitors of larval lipid processing in zebrafish, primary screen, whole organism, PED6 fluorescence, gall bladder and intestine (AID 686;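 active = a full or partial loss of lipid-probe fluorescence in the fish gall bladder, intestine or both, judged by eye; inactive = no fluorescence loss, or compound toxic to the fish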;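 also: larvae 5 to 7 days old with five fish per well; signal comes from phospholipase A2 cleavage of quenched PED6 carried via bile; overnight exposure to compound and PED6 before scoring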). The settings on record: Zebrafish larvae PED6 lipid processing, fluorescence scoring; screened at 20 µM (by protocol). Put shortly:
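Also added: quenched phospholipase substrate PED6, 100 nM final, ingested by larvae; System: zebrafish larvae, 5-7 d; Quantity: 5 larvae per well; Compound: 20 µM single dose; Schedule: overnight compound and PED6 incubation; Read-out: visual per-well fluorescence inhibition score; Measured by: By-eye fluorescence microscopy; Medium: E3.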

Assay [9] in a line: inhibitors of Chlamydomonas gravitaxis, primary screen, whole organism, Chlamydomonas reinhardtii, WT vs cilia-less mutant, absorbance, 96-well (AID 463189;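 active = inhibition at or above 50% relative to wild type and mutant plate controls; inactive = inhibition below 50%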;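 also: 0% = wild type cc124 cells in DMSO and 100% = ciliumless bld1 mutant cells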). The conditions noted are these: OD600 absorbance, 2 days, at 10 µM, stronger effect = higher value.
[10] abbreviates: measured here: cell density z-score.
Where [11] appears, read: measured here: nuclear c-Myc green intensity z-score.
Where [12] appears, read: measured here: nuclear pErk red intensity z-score, stronger effect = higher value.

Voltage-gated potassium channel subunit beta-2 (Rattus norvegicus), sequence (P62483 whole entry, looked up): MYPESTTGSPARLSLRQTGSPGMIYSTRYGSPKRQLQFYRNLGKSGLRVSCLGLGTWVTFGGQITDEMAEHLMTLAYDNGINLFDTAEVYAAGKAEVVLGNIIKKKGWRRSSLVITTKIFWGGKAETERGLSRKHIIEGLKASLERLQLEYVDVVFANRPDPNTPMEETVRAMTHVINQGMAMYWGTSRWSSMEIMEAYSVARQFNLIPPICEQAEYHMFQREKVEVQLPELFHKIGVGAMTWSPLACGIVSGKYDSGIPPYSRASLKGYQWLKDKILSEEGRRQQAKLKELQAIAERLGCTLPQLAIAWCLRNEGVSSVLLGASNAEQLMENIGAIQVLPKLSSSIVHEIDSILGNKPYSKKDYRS
Alpha-2C adrenergic receptor (Homo sapiens), sequence (P18825 whole entry, looked up): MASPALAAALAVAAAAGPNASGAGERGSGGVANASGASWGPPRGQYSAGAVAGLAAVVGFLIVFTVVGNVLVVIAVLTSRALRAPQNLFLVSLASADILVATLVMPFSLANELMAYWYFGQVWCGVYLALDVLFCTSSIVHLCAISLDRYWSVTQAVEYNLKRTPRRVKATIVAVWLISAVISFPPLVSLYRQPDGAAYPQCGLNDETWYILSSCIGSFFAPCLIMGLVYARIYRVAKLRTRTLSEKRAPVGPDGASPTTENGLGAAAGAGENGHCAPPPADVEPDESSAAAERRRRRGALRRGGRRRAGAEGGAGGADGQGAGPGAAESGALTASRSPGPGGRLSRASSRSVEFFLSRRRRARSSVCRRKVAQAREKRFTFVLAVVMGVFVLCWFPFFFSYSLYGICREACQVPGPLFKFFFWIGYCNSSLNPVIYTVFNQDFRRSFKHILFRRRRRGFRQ
Dual specificity protein phosphatase 6 (Homo sapiens), sequence (Q16828 whole entry, looked up): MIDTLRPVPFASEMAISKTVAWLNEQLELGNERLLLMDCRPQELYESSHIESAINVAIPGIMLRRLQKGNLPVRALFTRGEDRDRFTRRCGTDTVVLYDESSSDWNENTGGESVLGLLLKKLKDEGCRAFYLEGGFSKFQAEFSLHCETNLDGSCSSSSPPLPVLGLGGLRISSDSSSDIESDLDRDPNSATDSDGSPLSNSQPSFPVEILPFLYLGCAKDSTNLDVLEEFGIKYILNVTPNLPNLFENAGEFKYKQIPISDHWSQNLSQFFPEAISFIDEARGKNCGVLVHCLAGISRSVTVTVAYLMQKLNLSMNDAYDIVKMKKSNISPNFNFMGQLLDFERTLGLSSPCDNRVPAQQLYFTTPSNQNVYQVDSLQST

Take `CCCCOC(=O)CSc1nc(N)c(C#N)c(-c2ccc(OC)cc2)c1C#N`: in assay [1], the cell count was found to be 370. Besides, the inhibition (in general, the change of the read-out against control, counted positive when it falls) in assay [1] is -0.4% (inactive); in assay [2], -58.5% (inactive); in assay [4], 3.66% (inactive); in [9], -17.4% (inactive). In [2], this compound showed a nuclei count of 99.4%. The results for the z-score in assay [3] (setting [10]), in [3] (setting [11]) and in assay [3] (setting [12]) were -2.23, 0.0198 and 1.46, respectively. For the same compound, in [5], the fluorescence slope is -0.52 (inactive). Besides, the NADPH fluorescence slope in [6] was -6.6e-05 (inactive). The slope in assay [7] is 0.00456 (inactive). The compound was classed as inactive in assay [8].
Regarding `CCOC(=O)c1cc2c(=O)n3cccc(C)c3nc2n(C)c1=N`, the cell count in [1] was found to be 622. Besides, the inhibition in [1] was -8.8% (inactive); in assay [2], -51.9% (inactive); in assay [4], 6.04% (inactive); in [9], 119% (active). Besides, in [2], the nuclei count came to 142%. For the same compound, the z-score was 1.38 in assay [3] (setting [10]), -1.25 in [3] (setting [11]) and -0.0406 in assay [3] (setting [12]). Further, in assay [5], the fluorescence slope is -0.436 (inactive). Also, the NADPH fluorescence slope in [6] was -8.5e-05 (inactive). In addition, the slope in assay [7] was 0.00241 (inactive). Also, in assay [8], the call was inactive.
Turning to `O=C1[C@@H]2[C@H](C(=O)N1O)[C@H]1C=C[C@@H]2C1`, in assay [1], the cell count stood at 468. The inhibition in assay [1] was -1% (inactive); in [2], -174% (inactive); in assay [4], 1.04% (inactive); in [9], 2.48% (inactive). In addition, in [2], the nuclei count is 209%. Further, the values for the z-score in assay [3] (setting [10]), in assay [3] (setting [11]) and in [3] (setting [12]) were -1.39, 1.02 and 0.777, respectively. The fluorescence slope in assay [5] is -0.392 (inactive). For the same compound, the NADPH fluorescence slope in [6] is -1.7e-05 (inactive). Moreover, the slope in assay [7] was 0.00509 (inactive). The compound was called inactive in assay [8].
`COc1ccc(CCCNC(=O)CC#N)cc1OC`: in [1], the cell count turned out to be 652. For the same compound, the inhibition is -3.9% (inactive) in [1], -14.5% (inactive) in assay [2], 17% (inactive) in [4] and 10.9% (inactive) in assay [9]. The same compound showed a nuclei count in [2] of 185%. Further, the z-score in assay [3] (setting [10]) is -0.133; in [3] (setting [11]), 0.521; in assay [3] (setting [12]), -0.241. The fluorescence slope in assay [5] is -0.512 (inactive). Further, in assay [6], the NADPH fluorescence slope is -4.5e-05 (inactive). The slope in assay [7] is 0.00537 (inactive). Moreover, the compound was called inactive in assay [8].
For `N#CC(C(=O)NC1CC1)c1nc2ccccc2nc1N1CCN(C/C=C/c2ccccc2)CC1` (centres undefined), the cell count in [1] was 507. The inhibition is -4.6% (inactive) in assay [1], -99.8% (inactive) in assay [2], 2.46% (inactive) in assay [4] and 26.9% (inactive) in assay [9]. This compound showed a nuclei count in assay [2] of 164%. For the same compound, the results for the z-score in assay [3] (setting [10]), in [3] (setting [11]) and in assay [3] (setting [12]) were -0.376, 0.378 and 1.69, respectively. Also, in [5], the fluorescence slope is -0.304 (inactive). The NADPH fluorescence slope in assay [6] is -1.2e-05 (inactive). For the same compound, the slope in assay [7] is -0.000245 (inactive). For the same compound, the outcome in [8] was inactive.
For `CCN(CC)CCCN1C(=O)C(O)=C(C(=O)c2ccc(C)o2)C1c1ccc(C)o1` (centres undefined), the cell count in assay [1] was determined as 581. Further, the inhibition was -17.5% (inactive) in [1], -104% (inactive) in assay [2], -2.47% (inactive) in assay [4] and 4.2% (inactive) in assay [9]. The compound further had a nuclei count in assay [2] of 153%. Moreover, the z-score in [3] (setting [10]) came out at 0.106; in assay [3] (setting [11]) it was 0.341; in assay [3] (setting [12]) it was 0.337. The fluorescence slope in assay [5] was -0.485 (inactive). Besides, in assay [6], the NADPH fluorescence slope is -5.2e-05 (inactive). In addition, the slope in assay [7] was 0.00555 (inactive). In addition, the call in [8] was inactive.
As to `C=CCOc1nc2c(c(=O)n(C)c(=O)n2C)n1Cc1ccc(Cl)cc1Cl`, in assay [1], the cell count came out at 555. The inhibition is 1.8% (inactive) in assay [1], -31.1% (inactive) in assay [2], -6.48% (inactive) in [4] and 4.68% (inactive) in [9]. In [2], this compound came in with a nuclei count of 103%. Moreover, the z-score was -0.56 in assay [3] (setting [10]), -0.295 in assay [3] (setting [11]) and 0.979 in assay [3] (setting [12]). In addition, the fluorescence slope in assay [5] is -0.591 (inactive). In [6], the NADPH fluorescence slope was -4.9e-05 (inactive). In assay [7], the slope is 0.00522 (inactive). The result in [8] was inactive.
On to `COc1ccc(C(=O)N/C(N)=N/c2nc3ccccc3o2)cc1`, for which the cell count in assay [1] stood at 557. In addition, the inhibition was -12.2% (inactive) in assay [1], -140% (inactive) in assay [2], -3.97% (inactive) in assay [4] and 14.5% (inactive) in assay [9]. Also, the nuclei count in [2] amounted to 137%. Besides, the z-score in [3] (setting [10]) stood at 0.0574; in assay [3] (setting [11]), 0.314; in assay [3] (setting [12]), 0.889. In assay [5], the fluorescence slope was -0.499 (inactive). Besides, the NADPH fluorescence slope in assay [6] is -3.2e-05 (inactive). Moreover, the slope in assay [7] was 0.0048 (inactive). In addition, in [8], the outcome was inactive.
As to `COc1ccc(-c2cc(-c3ccccc3)n3ncnc3n2)cc1`, in assay [1], the cell count came out at 451. The inhibition was 3.2% (inactive) in assay [1], -35.1% (inactive) in assay [2], -1.12% (inactive) in assay [4] and -19.8% (inactive) in [9]. Further, in [2], the nuclei count stood at 162%. Further, the results for the z-score in assay [3] (setting [10]), in assay [3] (setting [11]) and in [3] (setting [12]) were 1.29, 1.44 and -0.816, respectively. In assay [5], the fluorescence slope was -0.00896 (inactive). The NADPH fluorescence slope in assay [6] is -5.1e-07 (inactive). Also, the slope in assay [7] is 0.00473 (inactive). For the same compound, the result in assay [8] was inactive.
In the case of `COC(=O)c1[nH]c2cc(OC)ccc2c1NC(=O)CCN1CCCC(C)(C)C1`, the cell count in [1] came to 350. In addition, the inhibition is -5.3% (inactive) in assay [1], -2.2% (inactive) in [2], 7.42% (inactive) in assay [4] and -7.62% (inactive) in [9]. The nuclei count in assay [2] was determined as 153%. Moreover, the values for the z-score in assay [3] (setting [10]), in [3] (setting [11]) and in assay [3] (setting [12]) were -0.606, -0.827 and 0.954, respectively. Moreover, in [5], the fluorescence slope was -0.44 (inactive). Moreover, the NADPH fluorescence slope in assay [6] was -0.00014 (inactive). The slope in assay [7] is 0.00716 (inactive). Besides, the compound was classed as inactive in assay [8].
On to `O=c1c(C=NCCCn2ccnc2)c(-c2ccccc2)[nH]n1-c1nc2ccccc2s1`, for which, in assay [1], the cell count is 579. In addition, the inhibition in assay [1] was -6.5% (inactive); in assay [2], -108% (inactive); in assay [4], 25.8% (inactive); in assay [9] it was 1.09% (inactive). The nuclei count in assay [2] was found to be 132%. For the same compound, the figures for the z-score in assay [3] (setting [10]), in assay [3] (setting [11]) and in assay [3] (setting [12]) were 1.34, -0.223 and 0.991, respectively. Besides, the fluorescence slope in assay [5] is -0.47 (inactive). Further, the NADPH fluorescence slope in assay [6] was -1.6e-05 (inactive). The slope in assay [7] is 0.00444 (inactive). In addition, the compound was called inactive in [8].
For `COC(=O)c1ccc(Cn2nnc3c(sc4nc(N5CCOCC5)c5c(c43)CCCC5)c2=O)o1`, the cell count in assay [1] stood at 558. For the same compound, the inhibition is -14.8% (inactive) in assay [1], -101% (inactive) in [2], 24.4% (inactive) in [4] and -3.46% (inactive) in [9]. In [2], the nuclei count worked out at 153%. Moreover, the z-score is 0.962 in [3] (setting [10]), -1.77 in assay [3] (setting [11]) and -0.316 in [3] (setting [12]). The fluorescence slope in assay [5] is -0.275 (inactive). For the same compound, in [6], the NADPH fluorescence slope was 2.3e-06 (inactive). Also, the slope in assay [7] was 0.00716 (inactive). Besides, the outcome in assay [8] is “active; weak signal in gallbladder and intestine”.
Turning to `CC(C)CN1C(=O)NC(NC(=O)c2cccnc2)(C(F)(F)F)C1=O` (centres undefined), the cell count in assay [1] was 488. In addition, the inhibition is -2.8% (inactive) in [1], -106% (inactive) in [2], 1.75% (inactive) in assay [4] and -0.985% (inactive) in [9]. The compound also came in with a nuclei count in assay [2] of 130%. The z-score was 0.462 in [3] (setting [10]), -0.157 in assay [3] (setting [11]) and -1.2 in assay [3] (setting [12]). The fluorescence slope in [5] is -0.505 (inactive). For the same compound, the NADPH fluorescence slope in assay [6] was -7.1e-06 (inactive). Moreover, the slope in assay [7] is 0.00612 (inactive). Also, the compound was classed as inactive in [8].
